Laboratory results reported in ChEMBL document CHEMBL2157989, “Synthesis and biological evaluation of antibody conjugates of phosphate prodrugs of cytotoxic DNA alkylators for the targeted treatment of cancer” (J Med Chem, 2012).
Each block holds one compound with its values, some of them ahead of it. The source made the active and inactive calls. No cut-off for these calls is given here.

What was measured:
[1] = Cytotoxicity against human NAMALWA cells assessed as cell survival after 72 hrs by clonogenic assay; type: functional, cell-based; conditions: NAMALVA
How it was run: (§1)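 Cells were kept in RPMI 1640 with 10% heat-inactivated FBS at 37 °C and 6% CO₂. They were plated at 1000–5000 cells/well and exposed to 0–3 nM test agent for 72 h. Medium was then replaced and colonies grew for 7–10 days in total after plating. Colonies were fixed and stained with 0.2% crystal violet in 10% formalin/PBS, then counted. Surviving fraction = colonies in treated wells / colonies in control wells; IC₅₀ was taken from this.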

HL-60 = assay: Cytotoxicity against human HL60 cells assessed as cell survival after 72 hrs by clonogenic assay; type: functional, cell-based; conditions: HL-60, 72 h; how it was run: as §1
Ramos [2] = assay: Cytotoxicity against human Ramos cells assessed as cell survival after 72 hrs by clonogenic assay; type: functional, cell-based; how it was run: as §1
[3] = Solubility in ethanol at 1.5 mg sonicated for 45 mins followed by centrifugation for 45 mins by UV/Vis spectroscopy; type: physicochemical; conditions: 0.75 h
How it was run: (§2)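 Solid compound (~1.5 mg) in the stated solvent was sonicated 45 min, then centrifuged at 1400g for 45 min. The supernatant concentration was read by UV/vis at 340 nm, using ε = 41500 M⁻¹ cm⁻¹ for the free phenols and 34500 M⁻¹ cm⁻¹ for the phosphate prodrugs (pH 7.0 values).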

[4] = Solubility in methanol at 1.5 mg sonicated for 45 mins followed by centrifugation for 45 mins by UV/Vis spectroscopy; type: physicochemical; conditions: 0.75 h; how it was run: as §2
[5] = Solubility in DMA at 1.5 mg sonicated for 45 mins followed by centrifugation for 45 mins by UV/Vis spectroscopy; type: physicochemical; conditions: 0.75 h; how it was run: as §2
[6] = Solubility in ethyl acetate at 1.5 mg sonicated for 45 mins followed by centrifugation for 45 mins by UV/Vis spectroscopy; type: physicochemical; conditions: 0.75 h; how it was run: as §2
[7] = Solubility in toluene at 1.5 mg sonicated for 45 mins followed by centrifugation for 45 mins by UV/Vis spectroscopy; type: physicochemical; conditions: 0.75 h; how it was run: as §2
[8] = Solubility in chloroform at 1.5 mg sonicated for 45 mins followed by centrifugation for 45 mins by UV/Vis spectroscopy; type: physicochemical; conditions: 0.75 h; how it was run: as §2
[9] = Solubility in DMSO at 1.5 mg sonicated for 45 mins followed by centrifugation for 45 mins by UV/Vis spectroscopy; type: physicochemical; conditions: 0.75 h; how it was run: as §2
[10] = Solubility in DMF at 1.5 mg sonicated for 45 mins followed by centrifugation for 45 mins by UV/Vis spectroscopy; type: physicochemical; conditions: 0.75 h; how it was run: as §2
[11] = Solubility in water at 1.5 mg sonicated for 45 mins followed by centrifugation for 45 mins by UV/Vis spectroscopy; type: physicochemical; conditions: 0.75 h; how it was run: as §2
[12] = Solubility in hexane at 1.5 mg sonicated for 45 mins followed by centrifugation for 45 mins by UV/Vis spectroscopy; type: physicochemical; conditions: 0.75 h; how it was run: as §2
[13] = Solubility in dichloromethane at 1.5 mg sonicated for 45 mins followed by centrifugation for 45 mins by UV/Vis spectroscopy; type: physicochemical; conditions: 0.75 h
Ramos [14] = assay: Antitumor activity against human Ramos cells xenografted in CB17 SCID mouse assessed as reduction in tumor growth rate at 75 ug/kg, iv dosed as qdx5 regime starting 7 days post xenograft; type: functional, organism-based
How it was run: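 Female CB 17 SCID mice, five weeks old, were given Ramos cells subcutaneously under the right shoulder (5 × 10⁶ cells/mouse in 0.1 mL serum-free medium). Tumors grew 7 days to about 100 mm³. Mice were randomized, six per group. Dosing was 75 μg/kg (drug basis) qd ×5, given intravenously, with phosphate-buffered saline as vehicle control. Tumors were measured in three dimensions twice weekly, with volume = ½(l×w×h); body weight was also taken twice weekly.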

[15] = Prodrug activation assessed as enzyme-mediated compound dephosphorylation in presence of canine intestine alkaline phosphatase P8639 at pH 7.4 by HPLC; conditions: dog, isolated protein
[16] = Stability of the compound in 5 % DMA assessed as cyclopropyl ring formation incubated for 1 yr at room temperature at pH 7 by HPLC analysis; type: physicochemical; conditions: buffer, pH 7, 8766 h
How it was run: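 Phosphate prodrug is stored for one year at room temperature in phosphate buffer containing 5% DMA at pH ~7. Conversion to the ring-closed cyclopropyl form is monitored by HPLC.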

[17] = Solubility in water containing 5% THF at 1.5 mg sonicated for 45 mins followed by centrifugation for 45 mins by UV/Vis spectroscopy; type: physicochemical; conditions: 0.75 h
[18] = Prodrug activation assessed as enzyme-mediated compound dephosphorylation in presence of porcine intestine mucosa alkaline phosphatase P4002 at pH 7.4 by HPLC; conditions: pig, isolated protein
[19] = Prodrug activation assessed as enzyme-mediated compound dephosphorylation in presence of rabbit intestine alkaline phosphatase P2256 at pH 7.4 by HPLC; conditions: isolated protein
[20] = Prodrug activation assessed as enzyme-mediated compound dephosphorylation in presence of bovine liver alkaline phosphatase P7034 at pH 7.4 by HPLC; conditions: cattle, isolated protein
[21] = Prodrug activation assessed as enzyme-mediated compound dephosphorylation in presence of porcine kidney alkaline phosphatase P4439 at pH 7.4 by HPLC; conditions: pig, isolated protein
[22] = Prodrug activation assessed as enzyme-mediated compound dephosphorylation in presence of bovine alkaline phosphatase P8361 at pH 7.4 by HPLC; conditions: cattle, isolated protein
[23] = Prodrug activation assessed as enzyme-mediated compound dephosphorylation in presence of calf intestine mucosa alkaline phosphatase P79390 at pH 7.4 by HPLC; conditions: cattle, isolated protein
[24] = Prodrug activation assessed as enzyme-mediated compound dephosphorylation in presence of bovine kidney alkaline phosphatase P4653 at pH 7.4 by HPLC; conditions: cattle, isolated protein
[25] = Solubility in water containing 5% acetone at 1.5 mg sonicated for 45 mins followed by centrifugation for 45 mins by UV/Vis spectroscopy; type: physicochemical; conditions: 0.75 h
[26] = Solubility in water containing 5% DMSO at 1.5 mg sonicated for 45 mins followed by centrifugation for 45 mins by UV/Vis spectroscopy; type: physicochemical; conditions: 0.75 h
[27] = Solubility in water containing 5% DMA at 1.5 mg sonicated for 45 mins followed by centrifugation for 45 mins by UV/Vis spectroscopy; type: physicochemical; conditions: 0.75 h
[28] = Prodrug activation assessed as enzyme-mediated compound dephosphorylation in presence of bovine semen prostatic acid phosphatase P3147 at pH 7.4 by HPLC; conditions: cattle, isolated protein
[29] = Prodrug activation assessed as enzyme-mediated compound dephosphorylation in presence of calf intestine alkaline phosphatase P7923 at pH 7.4 by HPLC; conditions: cattle, isolated protein
[30] = Prodrug activation assessed as enzyme-mediated compound dephosphorylation in presence of bovine intestinal mucosa alkaline phosphatase P7640 at pH 7.4 by HPLC; conditions: cattle, isolated protein
[31] = Prodrug activation assessed as enzyme-mediated compound dephosphorylation in presence of human semen prostatic acid phosphatase P1649 at pH 7.4 by HPLC; conditions: isolated protein
[32] = Solubility in water containing 5% DMF at 1.5 mg sonicated for 45 mins followed by centrifugation for 45 mins by UV/Vis spectroscopy; type: physicochemical; conditions: 0.75 h
[33] = Prodrug activation assessed as enzyme-mediated compound dephosphorylation in presence of human placenta alkaline phosphatase from P3895 at pH 7.4 by HPLC; conditions: isolated protein
[34] = Prodrug activation assessed as enzyme-mediated compound dephosphorylation in presence of wheat germ acid phosphatase Sigma P3627 at pH 7.4 by HPLC; conditions: isolated protein
[35] = Solubility in water containing 5% dioxane at 1.5 mg sonicated for 45 mins followed by centrifugation for 45 mins by UV/Vis spectroscopy; type: physicochemical; conditions: 0.75 h

solubility [3]: Insoluble
solubility [4]: Insoluble
solubility [5]: soluble
solubility [6]: Insoluble
solubility [7]: Insoluble
solubility [8]: Insoluble
solubility [9]: soluble
solubility [10]: soluble
solubility [11]: Insoluble
solubility [12]: Insoluble
solubility [13]: Insoluble
SMILES: O=C(CCSSc1ccccn1)Nc1ccc2[nH]c(C(=O)Nc3ccc4[nH]c(C(=O)N5C[C@@H](CCl)c6c5cc(O)c5ccccc65)cc4c3)cc2c1
IC50 (Ramos [2]): 0.05 nM
IC50 [1]: 0.09 nM
IC50 (HL-60): 0.05 nM

solubility [3]: Insoluble
solubility [4]: Insoluble
solubility [5]: soluble
solubility [6]: Insoluble
solubility [7]: Insoluble
solubility [8]: Insoluble
solubility [9]: soluble
solubility [10]: soluble
solubility [11]: Insoluble
solubility [12]: Insoluble
solubility [13]: Insoluble
SMILES: CC(=O)SCCC(=O)Nc1ccc2[nH]c(C(=O)Nc3ccc4[nH]c(C(=O)N5C[C@@H](CCl)c6c5cc(O)c5ccccc65)cc4c3)cc2c1
IC50 (Ramos [2]): 0.047 nM
IC50 [1]: 0.02 nM
IC50 (HL-60): 0.045 nM

More lines, now with the values behind:

SMILES: Nc1ccc2[nH]c(C(=O)Nc3ccc4[nH]c(C(=O)N5C[C@@H](CCl)c6c5cc(O)c5ccccc65)cc4c3)cc2c1
IC50 [1]: 0.005 nM
IC50 (HL-60): 0.03 nM

SMILES: CC(C)(S)CCC(=O)Nc1ccc2[nH]c(C(=O)Nc3ccc4[nH]c(C(=O)N5C[C@@H](CCl)c6c5cc(OP(=O)(O)O)c5ccccc65)cc4c3)cc2c1
Activity (Ramos [14]): inactive
Drug metabolism [15]: Active
Drug degradation [16]: 3%
solubility [17]: soluble
Drug metabolism [18]: Active
Drug metabolism [19]: Active
Drug metabolism [20]: Active
solubility [3]: Insoluble
Drug metabolism [21]: Active
Drug metabolism [22]: Active
solubility [4]: Insoluble
solubility [5]: soluble
solubility [6]: Insoluble
Drug metabolism [23]: Active
Drug metabolism [24]: Active
solubility [7]: Insoluble
solubility [25]: soluble
solubility [26]: soluble
solubility [27]: soluble
solubility [8]: Insoluble
solubility [9]: soluble
Drug metabolism [28]: Active
Drug metabolism [29]: Active
solubility [10]: soluble
Drug metabolism [30]: Active
Drug metabolism [31]: Active
solubility [32]: soluble
solubility [11]: Insoluble
solubility [12]: Insoluble
solubility [13]: Insoluble
Drug metabolism [33]: Active
Drug metabolism [34]: Active
solubility [35]: soluble

SMILES: CSSCCC(=O)Nc1ccc2[nH]c(C(=O)Nc3ccc4[nH]c(C(=O)N5C[C@H]6CC67C5=CC(=O)c5ccccc57)cc4c3)cc2c1 (stereo partly specified)
IC50 (Ramos [2]): 0.015 nM
IC50 [1]: 0.012 nM
IC50 (HL-60): 0.012 nM

SMILES: O=C(CCS)Nc1ccc2[nH]c(C(=O)Nc3ccc4[nH]c(C(=O)N5C[C@@H](CCl)c6c5cc(OP(=O)(O)O)c5ccccc65)cc4c3)cc2c1
Activity (Ramos [14]): inactive
Drug metabolism [15]: Active
Drug degradation [16]: 3%
solubility [17]: soluble
Drug metabolism [18]: Active
Drug metabolism [19]: Active
Drug metabolism [20]: Active
solubility [3]: Insoluble
Drug metabolism [21]: Active
Drug metabolism [22]: Active
solubility [4]: Insoluble
solubility [5]: soluble
solubility [6]: Insoluble
Drug metabolism [23]: Active
Drug metabolism [24]: Active
solubility [7]: Insoluble
solubility [25]: soluble
solubility [26]: soluble
solubility [27]: soluble
solubility [8]: Insoluble
solubility [9]: soluble
Drug metabolism [28]: Active
Drug metabolism [29]: Active
solubility [10]: soluble
Drug metabolism [30]: Active
Drug metabolism [31]: Active
solubility [32]: soluble
solubility [11]: Insoluble
solubility [12]: Insoluble
solubility [13]: Insoluble
Drug metabolism [33]: Active
Drug metabolism [34]: Active
solubility [35]: soluble

SMILES: O=C(Nc1ccc2[nH]c(C(=O)N3C[C@@H](CCl)c4c3cc(O)c3ccccc43)cc2c1)c1cc2cc([N+](=O)[O-])ccc2[nH]1
IC50 [1]: 0.005 nM
IC50 (HL-60): 0.007 nM
